Measured values taken from ChEMBL document CHEMBL5058577, “EUbOPEN Chemogenomics Library 2 (Multiplex)” (2022).

System: HEK-293T
Test: Multiplex assay against HEK293T
Format: toxicity, cell-based
Settings: human
Summary of the method: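 Cells stained live at seeding with Hoechst33342, BioTracker Green Microtubule Cytoskeleton Dye, MitoTracker Red and Annexin V Alexa Fluor 680 were imaged on a CQ1 microscope at 37°C and 5% CO2 after compound addition. Their classification by CellPathfinder machine-learning gating ran from Hoechst high-intensity objects versus normal cells, to healthy, pyknosed or fragmented nuclei among normal cells, to mitotic or apoptotic among pyknosed cells. Tubulin, mitochondrial-mass and membrane-permeability phenotypes are per cents of healthy-nucleus cells.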

[1] = 12 h, 1 µM, compound concentration 1 uM, replicate 1
[2] = 12 h, 1 µM, compound concentration 1 uM, replicate 2
[3] = 12 h, 10 µM, compound concentration 10 uM, replicate 1
[4] = 12 h, 10 µM, compound concentration 10 uM, replicate 2
[5] = 24 h, 1 µM, compound concentration 1 uM, replicate 1
[6] = 24 h, 1 µM, compound concentration 1 uM, replicate 2
[7] = 24 h, 10 µM, compound concentration 10 uM, replicate 1
[8] = 24 h, 10 µM, compound concentration 10 uM, replicate 2
[9] = 48 h, 1 µM, compound concentration 1 uM, replicate 1
[10] = 48 h, 1 µM, compound concentration 1 uM, replicate 2
[11] = 48 h, 10 µM, compound concentration 10 uM, replicate 1
[12] = 48 h, 10 µM, compound concentration 10 uM, replicate 2

SMILES: C[C@H](NC(=O)CNC(=O)c1cccc(Cl)c1)c1ccccc1
- Population Apoptotic (%) [1]: 33%
- Population Fragmented Nuclei (%) [1]: 5%
- Population Healthy Nuclei (%) [1]: 79%
- Population Hoechst High Intensity Objects (%) [1]: 8%
- Population Membrane Permeable-Phenotype (%) [1]: 0%
- Population Mitochondria Different-Phenotype (%) [1]: 39%
- Population Mitotic Cells (%) [1]: 66%
- Population Normal (%) [1]: 91%
- Population Pyknosed Nuclei (%) [1]: 15%
- Population Tubulin-Different-Phenotype (%) [1]: 29%
- Total Cell Count [1]: 449
- Population Apoptotic (%) [2]: 48%
- Population Fragmented Nuclei (%) [2]: 6%
- Population Healthy Nuclei (%) [2]: 84%
- Population Hoechst High Intensity Objects (%) [2]: 4%
- Population Mitochondria Different-Phenotype (%) [2]: 52%
- Population Mitotic Cells (%) [2]: 51%
- Population Normal (%) [2]: 95%
- Population Pyknosed Nuclei (%) [2]: 9%
- Population Tubulin-Different-Phenotype (%) [2]: 17%
- Total Cell Count [2]: 384
- Population Apoptotic (%) [3]: 41%
- Population Fragmented Nuclei (%) [3]: 6%
- Population Healthy Nuclei (%) [3]: 76%
- Population Hoechst High Intensity Objects (%) [3]: 7%
- Population Membrane Permeable-Phenotype (%) [3]: 0%
- Population Mitochondria Different-Phenotype (%) [3]: 54%
- Population Mitotic Cells (%) [3]: 58%
- Population Normal (%) [3]: 92%
- Population Pyknosed Nuclei (%) [3]: 17%
- Population Tubulin-Different-Phenotype (%) [3]: 39%
- Total Cell Count [3]: 362
- Population Apoptotic (%) [4]: 58%
- Population Fragmented Nuclei (%) [4]: 7%
- Population Healthy Nuclei (%) [4]: 77%
- Population Hoechst High Intensity Objects (%) [4]: 13%
- Population Mitochondria Different-Phenotype (%) [4]: 61%
- Population Mitotic Cells (%) [4]: 41%
- Population Normal (%) [4]: 86%
- Population Pyknosed Nuclei (%) [4]: 15%
- Population Tubulin-Different-Phenotype (%) [4]: 33%
- Total Cell Count [4]: 272
- Population Apoptotic (%) [5]: 23%
- Population Fragmented Nuclei (%) [5]: 9%
- Population Healthy Nuclei (%) [5]: 80%
- Population Hoechst High Intensity Objects (%) [5]: 4%
- Population Membrane Permeable-Phenotype (%) [5]: 1%
- Population Mitochondria Different-Phenotype (%) [5]: 25%
- Population Mitotic Cells (%) [5]: 76%
- Population Normal (%) [5]: 95%
- Population Pyknosed Nuclei (%) [5]: 10%
- Population Tubulin-Different-Phenotype (%) [5]: 15%
- Total Cell Count [5]: 646
- Population Apoptotic (%) [6]: 45%
- Population Fragmented Nuclei (%) [6]: 7%
- Population Healthy Nuclei (%) [6]: 84%
- Population Hoechst High Intensity Objects (%) [6]: 2%
- Population Membrane Permeable-Phenotype (%) [6]: 0%
- Population Mitochondria Different-Phenotype (%) [6]: 32%
- Population Mitotic Cells (%) [6]: 54%
- Population Normal (%) [6]: 97%
- Population Pyknosed Nuclei (%) [6]: 7%
- Population Tubulin-Different-Phenotype (%) [6]: 9%
- Total Cell Count [6]: 476
- Population Apoptotic (%) [7]: 43%
- Population Fragmented Nuclei (%) [7]: 9%
- Population Healthy Nuclei (%) [7]: 77%
- Population Hoechst High Intensity Objects (%) [7]: 4%
- Population Membrane Permeable-Phenotype (%) [7]: 0%
- Population Mitochondria Different-Phenotype (%) [7]: 39%
- Population Mitotic Cells (%) [7]: 56%
- Population Normal (%) [7]: 95%
- Population Pyknosed Nuclei (%) [7]: 12%
- Population Tubulin-Different-Phenotype (%) [7]: 25%
- Total Cell Count [7]: 505
- Population Apoptotic (%) [8]: 58%
- Population Fragmented Nuclei (%) [8]: 10%
- Population Healthy Nuclei (%) [8]: 78%
- Population Hoechst High Intensity Objects (%) [8]: 9%
- Population Mitochondria Different-Phenotype (%) [8]: 49%
- Population Mitotic Cells (%) [8]: 41%
- Population Normal (%) [8]: 90%
- Population Pyknosed Nuclei (%) [8]: 11%
- Population Tubulin-Different-Phenotype (%) [8]: 19%
- Total Cell Count [8]: 303
- Population Apoptotic (%) [9]: 19%
- Population Fragmented Nuclei (%) [9]: 13%
- Population Healthy Nuclei (%) [9]: 80%
- Population Hoechst High Intensity Objects (%) [9]: 3%
- Population Membrane Permeable-Phenotype (%) [9]: 0%
- Population Mitochondria Different-Phenotype (%) [9]: 15%
- Population Mitotic Cells (%) [9]: 80%
- Population Normal (%) [9]: 96%
- Population Pyknosed Nuclei (%) [9]: 5%
- Population Tubulin-Different-Phenotype (%) [9]: 12%
- Total Cell Count [9]: 984
- Population Apoptotic (%) [10]: 30%
- Population Healthy Nuclei (%) [10]: 81%
- Population Hoechst High Intensity Objects (%) [10]: 2%
- Population Membrane Permeable-Phenotype (%) [10]: 2%
- Population Mitochondria Different-Phenotype (%) [10]: 16%
- Population Mitotic Cells (%) [10]: 70%
- Population Normal (%) [10]: 97%
- Population Tubulin-Different-Phenotype (%) [10]: 6%
- Total Cell Count [10]: 606
- Population Apoptotic (%) [11]: 44%
- Population Fragmented Nuclei (%) [11]: 15%
- Population Healthy Nuclei (%) [11]: 77%
- Population Hoechst High Intensity Objects (%) [11]: 1%
- Population Membrane Permeable-Phenotype (%) [11]: 0%
- Population Mitochondria Different-Phenotype (%) [11]: 26%
- Population Mitotic Cells (%) [11]: 55%
- Population Normal (%) [11]: 98%
- Population Pyknosed Nuclei (%) [11]: 7%
- Population Tubulin-Different-Phenotype (%) [11]: 18%
- Total Cell Count [11]: 735
- Population Apoptotic (%) [12]: 35%
- Population Fragmented Nuclei (%) [12]: 19%
- Population Healthy Nuclei (%) [12]: 72%
- Population Hoechst High Intensity Objects (%) [12]: 2%
- Population Mitochondria Different-Phenotype (%) [12]: 28%
- Population Mitotic Cells (%) [12]: 64%
- Population Normal (%) [12]: 97%
- Population Tubulin-Different-Phenotype (%) [12]: 16%
- Total Cell Count [12]: 462
